Laboratory results published in ChEMBL document CHEMBL1157808, “Synthesis and biological evaluation of phenolic 4,5-dihydroisoxazoles and 3-hydroxy ketones as estrogen receptor alpha and beta agonists” (Bioorg Med Chem, 2010).

Experiments:
[1] = molecular target: T1, Estrogen receptor (Homo sapiens) (UniProt P03372); assay: Agonist activity at ERalpha expressed in HEK293 cells at 10 uM after 24 hrs by luciferase reporter gene assay relative to 3,17-beta-estradiol; type: functional, cell-based
T1 sequence (whole entry): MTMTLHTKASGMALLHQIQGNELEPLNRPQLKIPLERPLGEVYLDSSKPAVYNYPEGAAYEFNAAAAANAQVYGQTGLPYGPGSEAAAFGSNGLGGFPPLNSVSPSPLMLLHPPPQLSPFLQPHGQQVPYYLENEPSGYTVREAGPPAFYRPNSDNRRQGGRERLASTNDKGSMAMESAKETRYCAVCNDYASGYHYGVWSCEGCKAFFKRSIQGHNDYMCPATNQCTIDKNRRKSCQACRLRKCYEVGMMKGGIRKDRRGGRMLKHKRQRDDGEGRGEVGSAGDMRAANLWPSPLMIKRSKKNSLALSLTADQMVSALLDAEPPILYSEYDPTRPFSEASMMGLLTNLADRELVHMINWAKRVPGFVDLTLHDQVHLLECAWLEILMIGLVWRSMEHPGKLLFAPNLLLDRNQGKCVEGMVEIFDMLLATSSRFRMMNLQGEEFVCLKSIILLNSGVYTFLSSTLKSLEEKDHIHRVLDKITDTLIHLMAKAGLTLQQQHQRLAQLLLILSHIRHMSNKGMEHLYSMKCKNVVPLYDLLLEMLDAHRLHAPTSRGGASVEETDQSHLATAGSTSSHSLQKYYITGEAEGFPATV
How it was run: (§1)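 HEK293 cells (no endogenous ER) in phenol-free DMEM with 5% delipidated FBS were transfected for 4 h with 5 ng ERα or ERβ expression vector, 75 ng pERE2TATA-LUC reporter and 20 ng pCMVβ. Cells then received 10 μM compound, 10 nM E2 or vehicle (0.1% v/v) for 24 h. Luciferase was normalized to β-galactosidase and expressed as 100% × (test − vehicle)/(E2 − vehicle). Values are means of at least three independent transfections.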

[2] = molecular target: Estrogen receptor beta (Homo sapiens) (UniProt Q92731); assay: Agonist activity at ERbeta expressed in HEK293 cells at 10 uM after 24 hrs by luciferase reporter gene assay relative to 3,17-beta-estradiol; type: functional, cell-based; how it was run: as §1
Chain of Estrogen receptor beta (Homo sapiens) (Q92731 whole entry): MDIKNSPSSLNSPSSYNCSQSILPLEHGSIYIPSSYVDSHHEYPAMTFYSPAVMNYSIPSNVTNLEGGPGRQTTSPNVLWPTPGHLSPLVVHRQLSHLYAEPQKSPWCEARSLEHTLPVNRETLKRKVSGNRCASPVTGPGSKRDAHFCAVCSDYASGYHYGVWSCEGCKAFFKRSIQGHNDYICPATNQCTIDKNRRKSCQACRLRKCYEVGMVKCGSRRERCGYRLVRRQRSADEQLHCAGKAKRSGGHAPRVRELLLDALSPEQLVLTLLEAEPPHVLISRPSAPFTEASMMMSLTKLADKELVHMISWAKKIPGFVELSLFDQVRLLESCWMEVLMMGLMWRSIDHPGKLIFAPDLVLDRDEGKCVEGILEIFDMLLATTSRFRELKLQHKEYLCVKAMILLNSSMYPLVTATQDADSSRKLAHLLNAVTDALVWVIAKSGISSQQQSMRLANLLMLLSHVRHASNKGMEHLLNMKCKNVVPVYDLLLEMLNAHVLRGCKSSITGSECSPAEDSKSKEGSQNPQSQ

Homo sapiens = species: Homo sapiens; assay: Selectivity ratio of relative binding affinity for human ERalpha to relative binding affinity for human ERbeta
How it was run: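 COS-1 cells in DMEM with 10% delipidated FBS were transfected for 24 h with human ERα or ERβ vector (pSG5-hERα/β). Cells were washed, lysed in 0.5 M NaOH at 56 °C for 15 min and counted by scintillation, with nonspecific binding subtracted.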

| SMILES | Activity [1] [%] | Activity [2] [%] | Ratio (Homo sapiens) |
| --- | --- | --- | --- |
| Oc1ccc(CC2CC(CCc3ccccc3)=NO2)cc1 (stereo not given) | 105 | 42.4 |  |
| Oc1ccccc1CCC1=NOC(Cc2ccc(F)cc2)C1 (stereo not given) | 11.1 | -2.4 |  |
| c1ccc(CCC2=NOC(CCc3ccccc3)C2)cc1 (stereo not given) | 43.9 | -0.4 |  |
| c1ccc(CCCC2=NOC(Cc3ccccc3)C2)cc1 (stereo not given) | 28.1 | 5.1 |  |
| CC(O)(CC(=O)CCCc1ccc(O)cc1)c1ccccc1 (racemic) | 90.9 | 103 | 8 |
| CC(O)(CC(=O)CCCc1ccccc1)c1ccccc1 (racemic) | 83.3 | 15.1 | 2 |
| CC(O)(CC(=O)CCc1ccc(O)cc1)c1ccccc1 (racemic) | 80.3 | 116 |  |
| CC(O)(CC(=O)CCc1ccccc1)c1ccccc1 (racemic) | 52.1 | 38.4 |  |
| CC1(c2ccccc2)CC(CCCc2ccccc2)=NO1 (racemic) | 69.5 | 15.5 | 1.5 |
| O=C(CCCc1ccc(O)c(O)c1)CC(O)Cc1ccc(O)cc1 (racemic) | 0.5 | -0.6 |  |
| O=C(CCCc1ccc(O)c(O)c1)CC(O)Cc1ccccc1 (racemic) | -0.5 | -0.8 |  |
| O=C(CCCc1ccc(O)cc1)CC(O)Cc1ccccc1 (racemic) | 105 | 82.3 | 11 |
| O=C(CCCc1ccccc1)CC(O)Cc1ccc(O)cc1 (racemic) | 16 | 2.4 |  |
| O=C(CCc1ccc(O)cc1)CC(O)CCc1ccccc1 (racemic) | 46.8 | 10.1 | 0.3 |
| O=C(CCc1ccc(O)cc1)CC(O)Cc1ccc(F)cc1 (racemic) | 28.6 | 21.2 |  |
| O=C(CCc1ccc(O)cc1)CC(O)Cc1ccccc1 (racemic) | 55 | 107 | 0.2 |
| O=C(CCc1cccc(O)c1)CC(O)CCc1ccccc1 (racemic) | 87.3 | 48.1 | 106 |
| O=C(CCc1ccccc1)CC(O)Cc1ccc(O)cc1 (racemic) | 51.4 | 6.1 |  |
| O=C(CCc1ccccc1O)CC(O)CCc1ccccc1 (racemic) | 4 | 1.1 |  |
| O=C(CCc1ccccc1O)CC(O)Cc1ccc(F)cc1 (racemic) | 21.6 | 11.1 |  |
| O=C(CCc1ccccc1O)CC(O)Cc1ccccc1 (racemic) | 45.2 | 5.1 |  |

| SMILES | Activity [1] [%] | Activity [2] [%] | Ratio (Homo sapiens) |
| --- | --- | --- | --- |
| Fc1ccc(CC2CC(CCc3ccccc3)=NO2)cc1 (single isomer, unassigned) | 28.9 | 7.4 |  |
| O=C(CCCc1ccc(O)cc1)CC(O)c1cccc(O)c1 (single isomer, unassigned) | 49.3 | 43.5 |  |
| O=C(CCCc1ccccc1)CC(O)c1ccccc1 (single isomer, unassigned) | 59.3 | 28.2 | 5 |
| O=C(CCc1ccccc1)CC(O)c1ccccc1 (single isomer, unassigned) | 25.3 | 2.8 |  |
| Oc1ccc(CCC2=NOC(CCc3ccccc3)C2)cc1 (single isomer, unassigned) | 62.8 | 15.4 |  |
| Oc1ccc(CCC2=NOC(Cc3ccc(F)cc3)C2)cc1 (single isomer, unassigned) | 5.7 | 4.4 |  |
| Oc1ccc(CCCC2=NOC(Cc3ccc(O)cc3)C2)cc1 (single isomer, unassigned) | 13.6 | 10.6 |  |
| Oc1ccc(CCCC2=NOC(Cc3ccccc3)C2)cc1 (single isomer, unassigned) | 75.1 | 19.8 |  |
| Oc1ccc(CCCC2=NOC(c3cccc(O)c3)C2)cc1 (single isomer, unassigned) | 32.9 | -0.9 |  |
| Oc1cccc(CCC2=NOC(CCc3ccccc3)C2)c1 (single isomer, unassigned) | 3 | 3.6 |  |
| Oc1ccccc1CCC1=NOC(CCc2ccccc2)C1 (single isomer, unassigned) | 4.5 | 4.2 |  |
| Oc1ccccc1CCC1=NOC(Cc2ccccc2)C1 (single isomer, unassigned) | 39.7 | 30.5 |  |
| c1ccc(CCC2=NOC(Cc3ccccc3)C2)cc1 (single isomer, unassigned) | 38.2 | 1.3 |  |
| c1ccc(CCC2=NOC(c3ccccc3)C2)cc1 (single isomer, unassigned) | 11.2 | 8.1 |  |
| Oc1ccc(CCC2=NOC(Cc3ccccc3)C2)cc1 (single isomer, unassigned; 3a) |  |  | 6 |
| Oc1ccc(CCC2=NOC(Cc3ccccc3)C2)cc1 (single isomer, unassigned; 3b) | 24.3 | 41.5 | 0.5 |
| Oc1ccc(CC2CC(CCCc3ccccc3)=NO2)cc1 (single isomer, unassigned; 25a) | 67.1 | 4.7 |  |
| Oc1ccc(CC2CC(CCCc3ccccc3)=NO2)cc1 (single isomer, unassigned; 25b) | 97.2 | 17 |  |
| Oc1ccc(CCCC2=NOC(Cc3ccccc3)C2)cc1O (single isomer, unassigned; 27a) | 0.3 | 1.3 |  |
| Oc1ccc(CCCC2=NOC(Cc3ccccc3)C2)cc1O (single isomer, unassigned; 27b) | 2.1 | -1.3 |  |
| Oc1ccc(CC2CC(CCCc3ccc(O)c(O)c3)=NO2)cc1 (single isomer, unassigned; 28a) | 1.7 | -1.1 |  |

| SMILES | Activity [1] [%] | Activity [2] [%] | Ratio (Homo sapiens) |
| --- | --- | --- | --- |
| Oc1ccc(CC2CC(CCCc3ccc(O)c(O)c3)=NO2)cc1 (single isomer, unassigned; 28b) | 1.4 | -0.7 |  |
| CC1(c2ccccc2)CC(CCc2ccccc2)=NO1 (single isomer, unassigned; 36a) | 8.1 | -20 |  |
| CC1(c2ccccc2)CC(CCc2ccccc2)=NO1 (single isomer, unassigned; 36b) | 10.9 | -7.3 |  |
| CC1(c2ccccc2)CC(CCc2ccccc2O)=NO1 (single isomer, unassigned; 37a) | 11.8 | -0.4 |  |
| CC1(c2ccccc2)CC(CCc2ccccc2O)=NO1 (single isomer, unassigned; 37b) | 21.7 | 30 |  |
| CC1(c2ccccc2)CC(CCc2cccc(O)c2)=NO1 (single isomer, unassigned; 38a) | 21.6 | 0.5 |  |
| CC1(c2ccccc2)CC(CCc2cccc(O)c2)=NO1 (single isomer, unassigned; 38b) | 7.1 | -2.9 |  |
| CC1(c2ccccc2)CC(CCc2ccc(O)cc2)=NO1 (single isomer, unassigned; 39a) | 39.7 | 18 |  |
| CC1(c2ccccc2)CC(CCc2ccc(O)cc2)=NO1 (single isomer, unassigned; 39b) | 18.7 | 37.4 |  |
| Oc1ccccc1CCC1=NOC(CCc2ccccc2)C1 (stereo in doubt; 16b) | 21.8 | 2.6 |  |
| Oc1cccc(CCC2=NOC(CCc3ccccc3)C2)c1 (stereo in doubt; 17a) | 8.3 | 2.6 |  |
| Oc1ccc(CCC2=NOC(CCc3ccccc3)C2)cc1 (stereo in doubt; 18b) | 15.8 | 0.8 |  |
| Oc1ccc(CCCC2=NOC(Cc3ccccc3)C2)cc1 (stereo in doubt; 24a) | 154 | 78.2 |  |
| Oc1ccc(CCCC2=NOC(Cc3ccc(O)cc3)C2)cc1 (stereo in doubt; 26a) | 14.4 | -0.9 |  |
| O=C(CCCc1ccc(O)cc1)CC(O)Cc1ccc(O)cc1 (stereo in doubt; 32b) | 2.8 | -1.6 |  |
| c1ccc(CCCC2=NOC(c3ccccc3)C2)cc1 (stereo in doubt; 43a) |  | -3.1 |  |
| Oc1ccc(CCCC2=NOC(c3cccc(O)c3)C2)cc1 (stereo in doubt; 47b) | 27.6 | 7.2 |  |
| O=C(CCCc1ccccc1)CC(O)c1ccccc1 (stereo in doubt; 48a) |  |  | 0.7 |
| O=C(CCCc1ccc(O)cc1)CC(O)Cc1ccc(O)cc1 (stereo in doubt; form 1) | 87.4 | 108 |  |
| O=C(CCCc1ccc(O)cc1)CC(O)Cc1ccc(O)cc1 (stereo in doubt; form 2) | 15.4 | 1.8 |  |
